Here are results for eight compounds from ChEMBL document CHEMBL1140439, “Pharmacophore modeling, docking, and principal component analysis based clustering: combined computer-assisted approaches to identify new inhibitors of the human rhinovirus coat protein” (J Med Chem, 2005).

Test [1] in a line: Percent toxicity at 32 ug/mL on OH-I cells; range 50-100 %. The class given is functional, Homo sapiens. Put shortly: (§1)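 Static toxicity test on uninfected OH-I monolayers at or near 100% confluency, in 2% McCoy's with 0.25% DMSO. Compound given at the three highest concentrations (100, 32, 10 ug/mL). Monolayer reduction was scored against cell control; 50% or greater reduction counted as cytotoxic.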

The subject of test [2] is WI-38. Description: Effective concentration dissolved in DMSO against HRV serotype 39 in WI-38 cells by multiple-cycle CPE inhibition assay; microscopic. The class given is functional, cell-based. The settings on record: Homo sapiens. Put shortly: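 Multiple-cycle CPE assay with HRV serotype 39 on 100% confluent WI-38 fibroblasts in 5% EMEM, 0.5% DMSO final. Triplicate monolayers received compound at 32, 10, 3.2, 1.0, 0.1 ug/mL plus three serial log virus dilutions. Read only microscopically (staining too weak) after virus controls reached 80–100% CPE at 32–320 TCID50. EC50 is the concentration giving 50% CPE inhibition.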

Test [3] can be described thus: Effective concentration dissolved in DMSO against HRV serotype 39 in OH-I cells by multiple-cycle CPE inhibition assay; spectrophotometric. In kind it is functional, cell-based, Homo sapiens. The essentials:
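HRV serotype 39 CPE inhibition assay in triplicate 85% confluent OH-I monolayers, 2% McCoy's, 0.25% DMSO final, compound at 100–0.1 ug/mL. Once virus controls reached 80–100% CPE (32–320 TCID50), cells were stained with 0.4% crystal violet for 20–30 min at room temperature, destained with 30% methanol/10% acetic acid, and OD read at 550 nm. EC50 is the concentration giving a 50% OD increase versus virus control, from Chou–Chou dose-effect analysis.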

The nature of test [4]: Percent toxicity at 100 ug/mL on OH-I cells; range 50-100 %. In kind it is functional, Homo sapiens. The essentials:
as §1

A short description of test [5]: Effective concentration dissolved in DMSO against HRV serotype 39 in OH-I cells by multiple-cycle CPE inhibition assay; microscopic. In kind it is functional, cell-based, Homo sapiens. The essentials:
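Multiple-cycle CPE inhibition assay, HRV serotype 39 (ATCC), 85% confluent OH-I monolayers in 2% McCoy's, 0.25% DMSO final. Triplicate wells received compound then three serial log virus dilutions. EC50 taken as the concentration giving 50% CPE inhibition.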

The nature of test [6]: Percent toxicity at 10 ug/mL on OH-I cells. In kind it is functional, Homo sapiens. Put shortly:
as §1

The nature of test [7]: Percent toxicity at 10 ug/mL on OH-I cells; range 50-100 %. The class given is functional, Homo sapiens. The essentials:
as §1

Test [8] deals with WI-38. Description: Percent toxicity at 10 ug/mL on WI-38 cells. In kind it is functional, Homo sapiens. Put shortly:
(§2)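 Static toxicity test on uninfected WI-38 monolayers at or near 100% confluency, in 5% EMEM with 0.5% DMSO. Compound given at the three highest concentrations (32, 10, 3.2 ug/mL). Monolayer reduction was scored against cell control; 50% or greater reduction counted as cytotoxic.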

Test [9] concerns WI-38. The test is described as follows: Percent toxicity at 32 ug/mL on WI-38 cells. In kind it is functional, Homo sapiens. Put shortly:
as §2

In test [10] the test system is WI-38. Description: Cytostatic concentration against WI-38 cells. In kind it is functional, Homo sapiens.

SMILES strings stand for the structures. A value given as a limit tells only on which side of the number the result lay.

What is called EC50 is the midpoint of the concentration-response curve. Read a high EC50 as lower potency in that assay. Consider `CC1(C)CCc2cc(CN3CCN(c4ccc(C(F)(F)F)cn4)CC3)ccc2O1`, for which the Toxicity was 100% in [1], 100% in test [4] and 30% in test [6]. Further, the EC50 in the test on WI-38 [2] worked out at 165 µM; in test [3], 17 µM; in [5], 15 µM.
As for `COc1cc2c(cc1OC)C(C)N(C(=O)Nc1ccc(OC(F)(F)F)cc1)CC2` (stereo not drawn), the Toxicity in test [7], in test [1] and in test [4] was 100% throughout. For the same compound, the EC50 with WI-38 [2] was below 78 µM; in test [3], 4.9 µM; in test [5], 121 µM.
Consider `Cc1csc2c(N3CCN(C(=O)Nc4ccc(OC(F)(F)F)cc4)CC3)ncnc12`, for which the Toxicity in test [7], in test [1] and in test [4] was 100% throughout. Besides, the EC50 was determined as 48 µM in the test on WI-38 [2], 4.3 µM in test [3] and 7.3 µM in test [5].
Consider `CC1(C)CCc2cc(CN3CCN(c4ncc(C(F)(F)F)cc4Cl)CC3)ccc2O1`, for which the Toxicity in test [1] came to 100%; in test [4], 100%; in test [6], 30%. The results for the EC50 (with WI-38 [2]; in test [3]; in test [5]) were below 72.7 µM, 32.1 µM and 35.7 µM, respectively.
On to `O=C(Nc1ccc(SC(F)(F)F)cc1)Nc1ccc(-n2ccc(C(F)(F)F)n2)cc1`, for which the Toxicity entry in the test with WI-38 [8] is recorded as “<=50%”; in the test with WI-38 [9], “<=50%”; in test [7], 100%; in test [1] it was 100%; in [4], 100%. Besides, the EC50 with WI-38 [2] was determined as 11.2 µM; in [3] it was 246 µM; in [5], 247 µM.
Regarding `COC(=O)c1ccc(CSc2nnc(-c3ccc4ncccc4c3)n2C)cc1`, the results for the EC50 (in the test on WI-38 [2]; in test [3]; in [5]) were below 82 µM, 88.4 µM and 142 µM, respectively. In addition, the Toxicity in [4] is recorded as 30%.
In the test with WI-38 [10], `Cc1cc(CCCOc2c(C)cc(-c3noc(C(F)(F)F)n3)cc2C)on1` [PLECONARIL] registered a Cytostatic concentration of 30 µg/mL.
Same read-out and setting: the result for `CCOC(=O)/C=C/[C@H](C[C@@H]1CCNC1=O)NC(=O)[C@@H](CC(=O)[C@@H](NC(=O)c1cc(C)on1)C(C)C)Cc1ccc(F)cc1` [RUPINTRIVIR] reads above 100 µg/mL.
